Data as given in ChEMBL document CHEMBL4513216, “Probing the Open Global Health Chemical Diversity Library for Multistage-Active Starting Points for Next-Generation Antimalarials” (ACS Infect Dis, 2020).

Assay: Toxicity liver stage against HepG2, at 10uM
Format: cell-based
Set-up: test concentration 10 uM, cell line HepG2-A16-CD81EGFP
Settings: human, HepG2-A16-CD81EGFP cells; read-out: INHIBITION
Procedure, shortened: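 Uninfected HepG2-A16-CD81EGFP cells, 3 × 10^3 per well, 1536-well, plated on prespotted compound at 10 μM final, parasite-free screening media added to match infected plates; puromycin 10 μM positive, DMSO 0.5% negative; run in parallel with 48 h PbLuc assay at 37 °C, 5% CO2; viability by CellTiter-Glo luminescence, normalized to controls.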

Structure (SMILES)	cytotoxicity at 10 µM
O=C(Nc1cccc(OCc2cccc(F)c2)c1)C1COCCO1 (configuration not stated)	8.06%
Cc1c(NC(=O)C(C)N(C)C)c(=O)n(-c2ccccc2)n1C (configuration not stated)	1.11%
CC(C)NC(=O)Nc1ccc2c(c1)ncn2CC(=O)NCCN(C)C	-8.15%
COc1cccc2c1ccn2CCNC(=O)C1CCC1	-3.54%
COCC(=O)Nc1ccc2c(c1)CN(C(=O)c1ccco1)CC2	7.58%
O=C(NCC1(O)CCCC1)c1ccc2nsnc2c1	-5.37%
Cn1cc(C(=O)OC2CN(c3nc4c(C(F)(F)F)cccc4s3)C2)nn1	-11.8%
CC(C)N(C)[C@@H]1CCN(Cc2ccoc2)[C@H]1Cc1ccccc1	-2.57%
CCC(=O)N1CCC2(CC1)CN(C(C)=O)c1ccc(C)cc12	8.82%
COc1nn(C)c2c1CCCN(S(=O)(=O)c1ccccc1F)C2	-109%
COCC1CN(C(=O)c2cccc(C)n2)Cc2ncnn2C1 (configuration not stated)	3.84%
O=C(O)c1ccc2c(c1)C1(CCCCC1)CN2C(=O)c1cccs1	3.01%
CCC(=O)Nc1ccc2c(c1)CN(C(=O)c1ccco1)CC2	5.84%
O=S(=O)(Cc1ccccc1)NCC1CCN(c2cnccn2)CC1	14.4%
Cc1cc(O)c(OCC(=O)/N=c2\[nH]cc(C)s2)cn1	-12.4%
c1ccc(OCCNCc2cccs2)nc1	-3.26%
CCn1cc(CN(C)S(=O)(=O)c2ccc(NC(C)=O)cc2)cn1	9.22%
CNc1cccc(C2CN(C(=O)c3c[nH]cn3)CCO2)n1 (configuration not stated)	6%
O=C(C1CCCO1)N1CCC(O)(Cn2ccc3ccncc32)CC1 (configuration not stated)	-29.9%
O=C(NCC1CC1)Nc1cnc2cc(Cl)ccc2c1O	-0.0788%
Cc1ccc2nc(CN(Cc3ccc(C)o3)C(C)C)cc(=O)n2c1	5.6%
CC(C(=O)N(Cc1ccc(F)cc1)CC(F)(F)F)S(C)(=O)=O (configuration not stated)	14.7%
Cc1ccc(=O)n(Cc2nc(C(C)OCC(C)C)no2)n1 (configuration not stated)	-3.21%

Structure (SMILES)	cytotoxicity at 10 µM
CC(C)Oc1cccc(CC(=O)NC2CCN(CC(N)=O)CC2)c1	3.05%
Cc1ncc(CNC(=O)NCC(C)Oc2ccccc2F)s1 (configuration not stated)	-7.16%
CN(Cc1noc(C2CC2)n1)C1CCN(CCn2cccn2)C1 (configuration not stated)	-4.32%
O=C(NCCSC1CCCC1)c1cc(Cl)ccn1	-15.5%
COCCNc1ccc(CNCc2cnc3nc(C)cc(C)n23)cc1	-153%
CN(Cc1nc2ccccc2n1C)C(=O)CCc1cscn1	-159%
CSCCC(=O)N1CCN(CC(O)C(C)(C)C)CC1 (configuration not stated)	-2.06%
Cc1ncc(C(=O)Nc2cncnc2N(C)C)c(Cl)c1Cl	0.776%
O=C(C1CCN(c2ncnc3cccc(F)c23)CC1)N1CCCC1	3.76%
O=C(NCC1(O)CCSC1)c1ccn(-c2ccccc2F)n1 (configuration not stated)	2.88%
Cc1ccc(C(=O)NCC(O)CN2CCCC2=O)c(C)c1 (configuration not stated)	-6.68%
CC(C)N(CC(N)=O)CC(=O)NCCc1c(F)cccc1F	-4.97%
CCCN1CCCN(c2ccc(-n3ccc(C)n3)nn2)CC1	-1.2%
CN(C)c1ncc(NC(=O)N2CCC(CN3CCCC3)C2)cn1 (configuration not stated)	3.88%
c1ccc(CCN2CCCC(c3noc(C4CC4)n3)C2)cc1 (configuration not stated)	-3.62%
Cc1cnc(NC(=O)N2CCOCC2)s1	-1.14%
CC(C)N(CC(N)=O)C(=O)c1cnc(-c2ccc3c(c2)OCO3)s1	-5.92%
CN1CCC(NC(=O)CCCc2cc(Cl)sc2Cl)C1=O (configuration not stated)	-2.46%
CCCc1cc(N2CCCC2Cn2nc(C)cc2C)n2ncnc2n1 (configuration not stated)	2.48%
COC(=O)c1ccc(N2CCC(N(C)c3ccccc3)CC2)nn1	-4.92%
N#Cc1cnc2ccccc2c1N1CCNCC1	-1.86%
CCC1CN(c2cnn(C)c(=O)c2Cl)CCO1 (configuration not stated)	-1.26%
O=C(NCCn1ccnc1)c1cc(F)cc(Br)c1	-1.62%

Structure (SMILES)	cytotoxicity at 10 µM
COc1cccc(C(O)Cn2ncc3ncccc3c2=O)c1 (configuration not stated)	-2.45%
CCN(CC)c1ccc(NC(=O)NCC2CCOC2)cn1 (configuration not stated)	2.14%
CCN(C(=O)CN1CCCC1c1ccc(OC)cc1)c1ccccc1 (configuration not stated)	-2.25%
COc1ccc2c(c1)C(NCCc1ccccn1)CCCO2 (configuration not stated)	-6.03%
CCC(NC(=O)NCc1ccoc1C)c1c(C)nn(C)c1C (configuration not stated)	-1.44%
N#Cc1cc(S(N)(=O)=O)ccc1NC1CCc2c(F)cccc21 (configuration not stated)	-12.4%
CCC1CN(C(=O)COc2ccc(NC(C)=O)cc2)CCO1 (configuration not stated)	-9.4%
COc1ccc(Br)cc1CCC(=O)N1CCCC1	-4.2%
Cc1cc(-n2cncn2)ccc1C(=O)Nc1ccc(N2CCCC2)cn1	7.26%
Cc1nc(-c2ccccc2)sc1CSC(C)C(N)=O (configuration not stated)	-6.55%
Cc1ccc(C(CNCc2cnn(C(C)C)c2)N2CCOCC2)s1 (configuration not stated)	-21.3%
O=C(NCc1nnc2n1CCCC2)N(Cc1ccccc1F)C1CC1	-9.29%
CCc1nnc(CNCC2CCCN2c2cccnn2)o1 (configuration not stated)	-10.7%
Cc1cnn(CC2CCCN2C(=O)CCCc2nc(C)no2)c1 (configuration not stated)	2.86%
COCCN1CCCC2(CCN(c3nccc4ccccc34)C2)C1=O (configuration not stated)	-0.212%
CCCn1ncc(C(=O)N2CCC(N3CCCCC3)CC2)c1C	-143%
Cc1nccc(-c2ccccc2)c1C(=O)N1CCC2(CCCO2)CC1	2.34%
COc1ccccc1CNC(=O)CN(C)C(C)c1nccs1 (configuration not stated)	1.81%
Cc1ccc(-c2noc([C@H](N)CC(C)C)n2)nn1	1.27%
CCc1cc(N2CCN(c3cnccn3)CC2)n2nc(C)c(C)c2n1	6.71%
COCC[C@]1(O)CCN(Cc2nc(C)c(C)s2)C[C@H]1C	2.14%
CCOc1ccc2[nH]c(=O)c(CN3CCCC(CO)(CO)C3)cc2c1	22.3%
O=C(CCc1ccncc1)N1CCc2c(ncnc2N2CCOCC2)C1	-11.5%

Structure (SMILES)	cytotoxicity at 10 µM
CCc1noc(C2CCCCN2C(=O)c2ccccc2)n1 (configuration not stated)	-2.38%
CN(C)C(=O)N1CCN(CCCOc2ccccc2)[C@H]2CS(=O)(=O)C[C@H]21	0.666%
Cc1nn(C)c(C)c1CN(Cc1cccn1-c1ccccn1)C(C)C	0.936%
CC[C@@]1(O)CCN(C(=O)CCc2cnn(C)c2)C[C@H]1O	-0.634%
O=C(c1cccnc1O)N1CCCC2(C=Cc3ccccc3O2)CC1 (configuration not stated)	9.02%
O=C1NCCN(Cc2cccnc2)C1CC(=O)N1CCc2n[nH]cc2C1 (configuration not stated)	-4.05%
N#Cc1cccc(CN2CCN(C(=O)C3CCC3)[C@@H]3CS(=O)(=O)C[C@@H]32)c1	-3.49%
CCn1ccnc1CNc1nccc(-c2c(C)nn(C)c2C)n1	-0.0793%
Cc1nn(C)cc1C(=O)N1CCCN(C2Cc3ccccc3C2)CC1	-3.16%
Cc1nc2c(C(=O)N[C@H]3C[C@H]4CN(C)CCN4C3)cccc2[nH]1	-7.98%
COCC[C@]1(O)CCN(C(=O)c2cnn(C)c2)C[C@H]1C	2.59%
COc1ccc(C(=O)N2C[C@@H](C(=O)O)[C@H](c3cccc(F)c3)C2)c(O)c1	6.03%
CN(Cc1csc(-c2ccccc2)n1)C(=O)CCNS(C)(=O)=O	0.571%
CC(C)(C)c1cc(CNC(=O)c2cc(COc3ccccc3)[nH]n2)[nH]n1	8.28%
COc1ccc2c(c1)OCC(Cc1ccc(CN)cn1)C2 (configuration not stated)	-1.84%
CC(=O)NCCCC(=O)N1CCC(Sc2cccc(C)c2)CC1	2.06%
CC(C)NC(=O)[C@@H]1C[C@@H](N)CN1C(=O)c1cc2c([nH]c1=O)CCCC2	-0.869%
Cn1cc(C(=O)N2CCCCC2CCc2ccccc2)cn1 (configuration not stated)	-7.45%
O=C(c1ccc(C2CCCO2)s1)N1Cc2ccccc2C1 (configuration not stated)	-13.4%
CC(C)c1cc(CSCCC(=O)O)no1	-7.52%
O=C(CSc1nccc(-c2ccc3c(c2)OCO3)n1)N1CCOCC1	-8.3%
Cc1cn(Cc2ccc(F)cc2)nc1N	-8.99%
Cc1oc(C(=O)O)cc1S(=O)(=O)Nc1cccc(Cl)c1F	-5.99%

Structure (SMILES)	cytotoxicity at 10 µM
O=C(Cc1ccc2c(c1)CCC2)N1CCN(c2cnccn2)CC1	-2.18%
Cc1ccc(NC2CCN(C(=O)c3nccc4ccccc34)CC2)nn1	-13.5%
CCn1ccnc1CN1CCCN(C(=O)COC2CCCC2)CC1	-6.58%
COc1ccnc(N2CCN(C(=O)Cc3ccn(C(C)C)n3)CC2)n1	-16.2%
CCc1nnc(CN2CCCN(C(=O)c3ccccn3)CC2)o1	-5.56%
CCOC(CC)C(=O)NCc1cccc(N2CCCCC2=O)c1 (configuration not stated)	5.12%
CCN(C)S(=O)(=O)N(CC)Cc1ccc2c(c1)OCO2	-6.62%
Cc1ccc2c(c1)C(NC(C)C)CC21CCNCC1 (configuration not stated)	-10.6%
O=C(c1ccc2ccccc2n1)N1CCC2(CCN2c2ncccn2)C1 (configuration not stated)	-114%
c1c(CN2CCCC2)nc2n1CCN(CC1CC1)C2	-136%
COCCN1CCC2(CCC(=O)N2Cc2csc(C)n2)CC1	2.22%
CCN1CC[C@@]2(C(=O)N3CCCC3)CCN(S(C)(=O)=O)CC[C@@H]12	-0.537%
CN(C)CCO[C@H]1CN(Cc2cccc(C#N)c2)[C@@H]2COC[C@H]12	-12.7%
O=C(N1CCCO1)[C@@]12CCO[C@@H]1CCN(Cc1ccc(F)cc1)C2	-6.1%
CSc1ccc(CNC2CCCc3c2cnn3C)cc1 (configuration not stated)	0.684%
CS(=O)(=O)N[C@H]1CCO[C@]2(CCN(CC3CCOCC3)C2)C1	-122%
O=C([C@H]1CC[C@@H]2[C@@H](CCN2Cc2ccsc2)O1)N1CCOCC1	1.3%
Cc1noc(C)c1CN1C(=O)[C@@H]2CC[C@H]1CN(Cc1ccc(Cl)cc1)C2	6.22%
CN1C[C@H]2CC[C@@H](CC1=O)N2C(=O)c1ccc(-c2ccccc2)[nH]c1=O	5.91%
CCOc1ccc(C2c3c(N)nc(SC)nc3N=C3COC(=O)C32)cc1 (configuration not stated)	30%
